Test [1] concerns the target T1, Signal transducer and activator of transcription 3 (Homo sapiens, UniProt P40763). The test can be described thus: Inhibition of IL-6 induced STAT3 transcriptional activity in human HEK-Blue IL-6 cells assessed as secreted embryonic alkaline phosphatase reporter gene expression measured after 20 hrs by microplate reader. A digest of the protocol: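 HEK-Blue IL-6 reporter cells were treated for 20 h. IL-6/JAK/STAT3 pathway activity was quantified from secreted SEAP using a detection reagent, with parallel MTT viability. Values are averages of three independent experiments.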

The target in test [2] is T1, Signal transducer and activator of transcription 3. The test can be described thus: Inhibition of IL-6 induced STAT3 transcriptional activity in human HEK-Blue IL-6 cells assessed as secreted embryonic alkaline phosphatase reporter gene expression by microplate reader. Summed up:
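HEK-Blue IL-6 reporter cells were treated for 20 h, and STAT3 pathway activity was quantified from secreted SEAP using a detection reagent. […] Values are averages of three independent experiments.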
(In general: A reporter such as luciferase makes a cellular process visible.)

T1 sequence (P40763 whole entry): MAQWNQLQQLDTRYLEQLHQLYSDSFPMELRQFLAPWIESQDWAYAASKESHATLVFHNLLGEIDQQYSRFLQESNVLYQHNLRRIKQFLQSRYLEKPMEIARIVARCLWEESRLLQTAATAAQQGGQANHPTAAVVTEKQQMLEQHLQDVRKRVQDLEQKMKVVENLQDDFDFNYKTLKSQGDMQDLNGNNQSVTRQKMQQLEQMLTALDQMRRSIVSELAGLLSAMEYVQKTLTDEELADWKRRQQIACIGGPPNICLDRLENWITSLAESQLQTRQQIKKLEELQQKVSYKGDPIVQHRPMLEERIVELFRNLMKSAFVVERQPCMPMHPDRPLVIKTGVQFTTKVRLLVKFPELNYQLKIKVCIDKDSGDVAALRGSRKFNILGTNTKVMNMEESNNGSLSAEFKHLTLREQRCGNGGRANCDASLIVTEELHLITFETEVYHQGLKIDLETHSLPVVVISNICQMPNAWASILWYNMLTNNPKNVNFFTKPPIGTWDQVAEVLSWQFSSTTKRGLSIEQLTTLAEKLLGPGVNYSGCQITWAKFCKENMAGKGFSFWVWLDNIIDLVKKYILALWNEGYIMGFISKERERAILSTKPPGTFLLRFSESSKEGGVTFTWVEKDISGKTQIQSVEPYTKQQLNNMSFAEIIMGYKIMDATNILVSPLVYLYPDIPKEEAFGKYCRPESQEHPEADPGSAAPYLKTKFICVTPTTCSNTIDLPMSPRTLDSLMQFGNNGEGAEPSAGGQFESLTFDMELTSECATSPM

For `CC(=O)Oc1ccccc1C(=O)Nc1ncc([N+](=O)[O-])s1` [Alinia], the IC50 (as a rule, the concentration needed to halve the response being measured) was 9.8 µM in test [1] and 9.98 µM in test [2].

Consider `C[C@H](NC(=O)/C(C#N)=C/c1cccc(Br)n1)c1ccccc1` [Wp 1066], for which the IC50 in test [1] was 2.5 µM; in test [2] it was 1.79 µM.
